Here are results for three compounds from ChEMBL document CHEMBL4118021, “Studies of TAK1-centered polypharmacology with novel covalent TAK1 inhibitors” (Bioorg Med Chem, 2017).

Type in all cases: cell-based
In assay [1] the target is Mitogen-activated protein kinase kinase kinase kinase 4 (Homo sapiens) (UniProt O95819). Kind of assay: Inhibition of ZC1/HGK in human SKCO1 cells at 1 uM after 4 hrs using biotin labeled DIKGQNVLLTENAEVK probe by mass-spectrometric analysis relative to control. To be noted: pooled result: one value given for 3 cell lines, strains, targets or settings. In outline: (§1)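 Live SK-CO-1 cells exposed to compound at 1 μM or DMSO for 4 h (KiNativ). Lysates then labeled with lysine-reactive ATP/ADP-biotin probe, and probe-labeled kinase peptides quantified by mass spectrometry. Percent inhibition of probe-dependent recovery calculated relative to DMSO-treated cells.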

For assay [2], the target named is T1, Serine/threonine-protein kinase TAO1 (Homo sapiens) (UniProt Q7L7X3).
T1 sequence (whole entry): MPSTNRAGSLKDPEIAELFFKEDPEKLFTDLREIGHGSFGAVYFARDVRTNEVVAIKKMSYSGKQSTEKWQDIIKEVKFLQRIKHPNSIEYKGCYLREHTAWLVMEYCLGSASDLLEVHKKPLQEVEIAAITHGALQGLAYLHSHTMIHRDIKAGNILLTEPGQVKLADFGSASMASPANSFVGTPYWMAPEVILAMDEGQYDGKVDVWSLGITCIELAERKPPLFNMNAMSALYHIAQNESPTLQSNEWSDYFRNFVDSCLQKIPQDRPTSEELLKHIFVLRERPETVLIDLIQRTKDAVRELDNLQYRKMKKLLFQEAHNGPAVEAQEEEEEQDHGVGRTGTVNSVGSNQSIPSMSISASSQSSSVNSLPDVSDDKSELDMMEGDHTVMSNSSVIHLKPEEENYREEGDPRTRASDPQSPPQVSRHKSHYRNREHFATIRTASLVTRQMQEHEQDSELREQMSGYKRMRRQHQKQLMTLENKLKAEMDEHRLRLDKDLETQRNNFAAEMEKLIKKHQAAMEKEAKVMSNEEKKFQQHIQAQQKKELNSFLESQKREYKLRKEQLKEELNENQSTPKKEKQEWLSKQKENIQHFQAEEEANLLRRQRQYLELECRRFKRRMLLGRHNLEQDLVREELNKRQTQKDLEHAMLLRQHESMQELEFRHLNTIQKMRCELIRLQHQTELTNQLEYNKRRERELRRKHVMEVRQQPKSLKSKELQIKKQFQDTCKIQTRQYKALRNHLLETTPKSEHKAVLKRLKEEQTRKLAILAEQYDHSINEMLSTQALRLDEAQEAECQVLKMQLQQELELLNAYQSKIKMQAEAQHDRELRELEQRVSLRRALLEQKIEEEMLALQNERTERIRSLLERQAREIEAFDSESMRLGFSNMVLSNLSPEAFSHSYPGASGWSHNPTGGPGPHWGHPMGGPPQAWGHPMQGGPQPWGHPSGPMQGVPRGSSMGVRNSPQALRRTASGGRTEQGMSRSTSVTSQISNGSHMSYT
Kind of assay: Inhibition of TAO1 in human SKCO1 cells at 1 uM after 4 hrs using biotin labeled DIKAGNILLTEPGQVK probe by mass-spectrometric analysis relative to control. The procedure, abridged: as §1

Assay [3] deals with Cyclin-dependent kinase 18 (Homo sapiens) (UniProt Q07002). Kind of assay: Inhibition of PCTAIRE3 in human SKCO1 cells at 1 uM after 4 hrs using biotin labeled DLKPQNLLINER probe by mass-spectrometric analysis relative to control. In outline: as §1
Assay [4] deals with T2, Serine/threonine-protein kinase tousled-like 1 (Homo sapiens) (UniProt Q9UKI8).
T2 sequence (whole entry): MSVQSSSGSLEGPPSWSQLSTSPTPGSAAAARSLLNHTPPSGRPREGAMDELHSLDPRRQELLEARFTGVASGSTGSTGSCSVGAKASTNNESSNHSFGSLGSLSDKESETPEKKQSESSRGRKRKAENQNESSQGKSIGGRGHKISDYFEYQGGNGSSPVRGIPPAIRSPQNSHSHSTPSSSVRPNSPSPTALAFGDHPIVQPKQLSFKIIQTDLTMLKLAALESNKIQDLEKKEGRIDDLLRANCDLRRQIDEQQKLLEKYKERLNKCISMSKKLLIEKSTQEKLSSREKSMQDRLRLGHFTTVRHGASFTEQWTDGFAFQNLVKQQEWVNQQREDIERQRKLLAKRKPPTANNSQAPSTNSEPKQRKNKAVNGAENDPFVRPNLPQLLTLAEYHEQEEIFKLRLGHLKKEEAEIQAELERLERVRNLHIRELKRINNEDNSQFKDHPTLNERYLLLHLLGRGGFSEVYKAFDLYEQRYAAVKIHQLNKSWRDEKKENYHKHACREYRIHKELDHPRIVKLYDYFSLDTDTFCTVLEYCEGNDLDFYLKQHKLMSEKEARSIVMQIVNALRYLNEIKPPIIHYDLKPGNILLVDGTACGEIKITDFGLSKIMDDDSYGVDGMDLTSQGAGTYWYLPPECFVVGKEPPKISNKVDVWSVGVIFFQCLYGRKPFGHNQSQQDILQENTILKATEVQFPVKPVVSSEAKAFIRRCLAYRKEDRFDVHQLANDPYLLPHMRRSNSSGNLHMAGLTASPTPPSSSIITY
Briefly: Inhibition of TLK1 in human SKCO1 cells at 1 uM after 4 hrs using biotin labeled YLNEIKPPIIHYDLKPGNILLVDGTACEIK probe by mass-spectrometric analysis relative to control. In outline: as §1

Chain of Cyclin-dependent kinase 18 (Homo sapiens) (Q07002 whole entry): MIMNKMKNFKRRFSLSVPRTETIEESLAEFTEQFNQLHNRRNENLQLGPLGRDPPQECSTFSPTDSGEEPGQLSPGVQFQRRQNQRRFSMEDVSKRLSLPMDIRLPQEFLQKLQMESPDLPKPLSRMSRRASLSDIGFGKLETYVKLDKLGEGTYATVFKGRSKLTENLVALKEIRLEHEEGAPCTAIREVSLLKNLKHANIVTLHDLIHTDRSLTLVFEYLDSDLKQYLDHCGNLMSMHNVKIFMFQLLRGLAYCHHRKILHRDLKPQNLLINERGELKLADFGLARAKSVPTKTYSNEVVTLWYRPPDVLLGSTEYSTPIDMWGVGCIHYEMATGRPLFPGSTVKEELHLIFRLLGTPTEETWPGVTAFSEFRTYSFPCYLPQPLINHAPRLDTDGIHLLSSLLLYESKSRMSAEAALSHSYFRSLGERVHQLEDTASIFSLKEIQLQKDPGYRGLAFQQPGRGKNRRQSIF
Chain of Mitogen-activated protein kinase kinase kinase kinase 4 (Homo sapiens) (O95819 2-1239 limits assumed): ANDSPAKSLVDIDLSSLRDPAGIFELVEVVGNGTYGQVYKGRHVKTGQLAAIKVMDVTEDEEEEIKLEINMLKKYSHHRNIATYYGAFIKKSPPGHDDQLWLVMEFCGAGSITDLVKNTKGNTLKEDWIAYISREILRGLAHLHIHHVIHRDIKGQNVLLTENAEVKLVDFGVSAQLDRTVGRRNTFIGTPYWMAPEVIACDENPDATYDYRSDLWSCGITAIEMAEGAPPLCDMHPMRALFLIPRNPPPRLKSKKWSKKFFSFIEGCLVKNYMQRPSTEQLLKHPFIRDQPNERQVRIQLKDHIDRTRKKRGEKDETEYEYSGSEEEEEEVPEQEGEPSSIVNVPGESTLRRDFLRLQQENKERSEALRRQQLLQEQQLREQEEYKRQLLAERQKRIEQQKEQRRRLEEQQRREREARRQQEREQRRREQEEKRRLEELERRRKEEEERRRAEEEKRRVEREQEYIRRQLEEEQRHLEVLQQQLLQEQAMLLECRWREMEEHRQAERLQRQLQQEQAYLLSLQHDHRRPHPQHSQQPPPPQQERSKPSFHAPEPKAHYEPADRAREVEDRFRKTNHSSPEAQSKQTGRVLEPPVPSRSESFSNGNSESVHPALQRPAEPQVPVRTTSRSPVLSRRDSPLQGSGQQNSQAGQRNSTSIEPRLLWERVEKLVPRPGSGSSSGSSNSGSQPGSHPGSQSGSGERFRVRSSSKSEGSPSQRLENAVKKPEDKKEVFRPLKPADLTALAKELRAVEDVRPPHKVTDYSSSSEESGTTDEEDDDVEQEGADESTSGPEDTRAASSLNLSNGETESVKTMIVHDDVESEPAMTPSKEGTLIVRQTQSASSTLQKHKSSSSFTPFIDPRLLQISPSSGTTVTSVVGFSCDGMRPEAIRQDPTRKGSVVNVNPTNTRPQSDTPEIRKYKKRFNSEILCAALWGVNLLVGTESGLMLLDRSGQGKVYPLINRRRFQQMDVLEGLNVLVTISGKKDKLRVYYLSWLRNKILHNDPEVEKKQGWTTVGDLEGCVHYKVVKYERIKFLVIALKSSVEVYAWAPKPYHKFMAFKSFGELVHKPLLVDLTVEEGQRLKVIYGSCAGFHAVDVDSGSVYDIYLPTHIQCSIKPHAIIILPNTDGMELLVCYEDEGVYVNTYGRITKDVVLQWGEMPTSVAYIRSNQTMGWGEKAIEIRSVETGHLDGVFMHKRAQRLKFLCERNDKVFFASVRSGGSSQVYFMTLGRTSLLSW

Turning to `C=CC(=O)Nc1ccccc1Oc1nc(Nc2cnn(CCOC)c2)ncc1Cl`, the inhibition (usually the drop in the measured response relative to a control, in per cent) was 20.9% in assay [1], 9.6% in assay [2], -5.9% in assay [3] and 11.3% in assay [4].
Regarding `C=CC(=O)Nc1ccccc1Nc1nc(Nc2ccc(N3CCN(C)CC3)cc2)ncc1Cl`, the inhibition in assay [1] was 6.8%; in assay [2] it was 13.1%; in assay [3], -3.2%; in assay [4] it was 2.3%.
With `COc1cc(O)c2c(c1)/C=C/C[C@H](O)[C@H](O)C(=O)/C=C\C[C@H](C)OC2=O`, the inhibition in assay [1] was 15.1%; in assay [2], 39.4%; in assay [3], -6.3%; in assay [4] it was 19.3%.
